Experiments:
[1] = tested on: KB; test: Inhibition of cell proliferation of human KB cells at 1 uM after 72 hrs by CellTiter 96 assay; assay type: functional
In short: (§1)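 KB cells from NCI grown in D-MEM with 10% fetal calf serum and antibiotics under 5% CO2. 600 cells/well, compound in DMSO added 24 h after seeding (1% DMSO final), exposure 72 h. MTS reagent for 3 h at 37 °C, A490. % inhibition = (1 − OD treated/OD DMSO control) × 100, mean ± SE of triplicates.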

[2] = tested on: KB; test: Inhibition of cell proliferation of human KB cells at 10 uM after 72 hrs by CellTiter assay; assay type: functional; in short: as §1
[3] = tested on: KB; test: Growth inhibition of human KB cells after 72 hrs by CellTiter 96 assay; assay type: functional, cell-based
In short: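 NCI KB cells in D-MEM with 10% fetal calf serum and antibiotics, 5% CO2. 600 cells/well, dosed 24 h after plating from DMSO stocks, 1% DMSO final. Tested from 5 nM to 100 μM for 72 h, then 3 h at 37 °C with MTS reagent and A490 read. IC50 taken from separate duplicate experiments, values given individually.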

IC50 [3] [nM] | SMILES | inhibition at 1 µM [1] [%] | inhibition at 10 µM [2] [%]
121 | C/C1=C\[C@H](C)C[C@H](C)OC(=O)C[C@H](c2ccc(O)cc2)NC(=O)[C@@H](Cc2c(Br)[nH]c3ccccc23)N(C)C(=O)[C@H](CO)NC(=O)[C@@H](C)C1 [JASPAMIDE E] | 100 | 100
100 | C/C1=C\[C@H](C)C[C@H](C)OC(=O)C[C@H](c2ccc(O)c(Br)c2)NC(=O)[C@@H](Cc2c(Br)[nH]c3ccccc23)N(C)C(=O)[C@H](C)NC(=O)[C@@H](C)C1 [PIPESTELIDE A] | 100 | 100
3350 | C/C1=C\[C@H](C)C[C@H](C)OC(=O)C[C@H](c2ccc(O)cc2)NC(=O)[C@@H](Cc2c(Br)[nH]c3ccccc23)N(C)C(=O)[C@H](C)NC(=O)[C@@H](C)C1O (stereo partly drawn) [JASPAMIDE K] | 100 | 100
 | C/C(=C\[C@H](C)C[C@H](C)O)C[C@H](C)C(=O)N[C@@H](C)C(=O)N(C)[C@H](Cc1c(Br)[nH]c2ccccc12)C(=O)N[C@H](CC(=O)O)c1ccc(O)cc1 [JASPLAKINOLIDE Z1] |  | 30
 | C/C1=C/[C@H](C)C(=O)N[C@@H](C)C(=O)N(C)[C@H](Cc2c(Br)[nH]c3ccccc23)C(=O)N[C@@H](c2ccc(O)cc2)CC(=O)O[C@@H](C)C[C@@H](C)[C@H]1O [PIPESTELIDE B] | 0 | 100
 | C=C1C[C@H](C)C(=O)N[C@@H](C)C(=O)N(C)[C@H](Cc2c(Br)[nH]c3ccccc23)C(=O)N[C@@H](c2ccc(O)cc2)CC(=O)O[C@@H](C)C[C@@H](C)[C@H]1O [JASPLAKINOLIDE CA] | 0 | 80
 | C=C1C[C@H](C)C(=O)N[C@@H](C)C(=O)N(C)[C@H](Cc2c(Br)[nH]c3ccccc23)C(=O)N[C@@H](c2ccc(O)cc2)CC(=O)O[C@@H](C)C[C@@H](C)[C@@H]1O [JASPLAKINOLIDE CB] | 75 | 100
214 | C[C@@H]1NC(=O)[C@@H](C)C/C(CO)=C/[C@H](C)C[C@H](C)OC(=O)C[C@H](c2ccc(O)cc2)NC(=O)[C@@H](Cc2c(Br)[nH]c3ccccc23)N(C)C1=O [JASPAMIDE L] | 100 | 99

SMILES | IC50 [3] [nM] | inhibition at 1 µM [1] [%] | inhibition at 10 µM [2] [%]
CC[C@H]1NC(=O)[C@@H](C)C/C(C)=C/[C@H](C)C[C@H](C)OC(=O)C[C@H](c2ccc(O)cc2)NC(=O)[C@@H](Cc2c(Br)[nH]c3ccccc23)N(C)C1=O [JASPAMIDE D] | 4.4 | 100 | 100
C=C1C[C@H](C)C(=O)N[C@@H](C)C(=O)N(C)[C@H](Cc2c(Br)[nH]c3ccccc23)C(=O)N[C@@H](c2ccc(O)cc2)CC(=O)O[C@@H](C)C[C@@H](C)C1=O [JASPLAKINOLIDE B] | 29 | 99 | 99
C/C1=C\[C@H](C)C[C@H](C)OC(=O)C[C@H](c2ccc(O)cc2)NC(=O)[C@@H](Cc2c(Br)[nH]c3ccccc23)N(C)C(=O)[C@H](C)NC(=O)[C@@H](C)C1 [JASPAMIDE] | 13 | 99 | 100
